Like-named read-outs stand apart in the source and are kept apart here.
Legend:
[1] = not told; cited from earlier work
CYP2E1 [2] = settings: in vitro competition assay; cited from earlier work
[3] = humans, 24h after oral administration of ^14C-labeled 4AP; cited from earlier work
CYP2E1 [4] = settings: humans, DSF treatment; cited from earlier work
[5] = assay type: in vivo, mice
Outline: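 Mice (isoflurane-anesthetized or awake) given IV tracer (>99% radiochemical purity, in 95% 20 mM sodium phosphate pH 8.0/5% EtOH); euthanized 35 min later. Brain homogenized in 0.4 N HClO4 (~1:2 w/v) by 30 s ultrasonication at 4 °C, spun 21,000 RCF, 8 °C, 7 min. Plasma and pH-neutralized supernatant passed through 10K filter, then radio-HPLC on C18 with 10 mM NH4HCO3 pH 8.0/MeCN (96:4). Samples kept on ice. Percent parent fraction reported.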

[6] = assay type: in vivo, mice; remark: listed apart in the source
[7] = cited from earlier work
[8] = cited from earlier work; remark: listed apart in the source

Nc1cc[n+]([O-])cc1F [3F4AP N-oxide]
permeability across an artificial brain membrane [1]: low permeability

Nc1ccncc1F [3F4AP, 3-fluoro-4-aminopyrdine]
affinity of CYP2E1 relative to the affinity for 4AP (CYP2E1 [2]): 50 times

Nc1ccncc1 [4AP, 4-aminopyridine]
radioactive species recovered in urine corresponding to the unchanged drug [3]: ~ 90%

Nc1c(O)cncc1F [5-hydroxy-3F4AP]
permeability across an artificial brain membrane [1]: low permeability

CCN(CC)C(=S)SSC(=S)N(CC)CC [DSF, disulfiram]
prevention of clinical isoflurane metabolism (CYP2E1 [4]): 80–90%

Nc1ccncc1[18F] [[^18F]3F4AP, 3-[^18F]fluoro-4-aminopyridine]
percent parent fraction in brain (%PFawk-br) ([5]; brain, awake mice, 35 min post-tracer, n = 8, mean ± SEM): 80.3 ± 2.7%
proportion of radiometabolites in the brain, anesthetized mice ([5]; brain, isoflurane-anesthetized mice, 35 min): 1.6%
percent parent fraction in brain (%PFiso-br) ([5]; brain, isoflurane-anesthetized mice, 35 min post-tracer, n = 5, mean ± SEM): 98.4 ± 0.2%
concentration of metabolites in plasma, awake mice ([5]; plasma, awake mice, 35 min): 82.3%
percent parent fraction in plasma (%PFawk-pl) ([5]; plasma, awake mice, 35 min post-tracer, n = 11, mean ± SEM): 17.7 ± 1.7%
concentration of metabolites in plasma, anesthetized mice ([5]; plasma, isoflurane-anesthetized mice, 35 min): 25.2%
percent parent fraction in plasma (%PFiso-pl) ([5]; plasma, isoflurane-anesthetized mice, 35 min post-tracer, n = 10, mean ± SEM): 74.8 ± 1.6%
SUV35 min-br (awk mice) ([6]; brain, 35 min post-injection, IV, awake mice, n = 20, mean ± SEM): 0.28 ± 0.04
WB and brain SUV values, awake vs anesthetized mice ([6]; euthanized at 60 sec (1 min) post-tracer injection, Fig. S1): no significant differences
SUV35 min-WB (awk mice) ([6]; whole blood, 35 min post-injection, IV, awake mice, mean ± SEM): 0.51 ± 0.05
SUV35 min-WB (iso mice) ([6]; whole blood, 35 min post-injection, IV, isoflurane-anesthetized mice, mean ± SEM): 0.66 ± 0.08
brain uptake SUV at 4 min ([7]; NHPs, brain, 4 min): > 3
parent fraction (metabolic stability) ([7]; NHPs, up to 2h post-injection): > 90%
brain SUV 90 min post-injection ([7]; anesthetized NHPs, brain TAC, Fig. 3A): ~ 1.50
SUV90 min-WB (NHP) ([7]; anesthetized NHPs, whole blood, 90 min): 0.946
brain SUV 90 min post-injection ([8]; awake humans, brain TAC, Fig. 3A): 0.54
SUV90 min-WB (human) ([8]; awake humans, whole blood, 90 min): 0.87
parent remaining in blood ([8]; humans, 1h post-injection): less than 50%
